ChEMBL document CHEMBL3612040, “Discovery of Selective Small Molecule Inhibitors of Monoacylglycerol Acyltransferase 3” (J Med Chem, 2015)

Assays:
Cytochrome P450 2C9 = Cytochrome P450 2C9 (Homo sapiens, UniProt P11712); assay: Drug metabolism in human hepatocytes assessed as CYP2C9-mediated compound oxidation; assay type: ADME, cell-based, Hepatocyte
[1] = Intrinsic clearance in human liver microsomes; assay type: ADME; details: read-out: CLH
CYP2C8 = biological target: T1, CYP2C8 (Homo sapiens, UniProt P10632); assay: Inhibition of CYP2C8 (unknown origin) at 3 uM; assay type: ADME
T1 sequence (P10632 whole entry): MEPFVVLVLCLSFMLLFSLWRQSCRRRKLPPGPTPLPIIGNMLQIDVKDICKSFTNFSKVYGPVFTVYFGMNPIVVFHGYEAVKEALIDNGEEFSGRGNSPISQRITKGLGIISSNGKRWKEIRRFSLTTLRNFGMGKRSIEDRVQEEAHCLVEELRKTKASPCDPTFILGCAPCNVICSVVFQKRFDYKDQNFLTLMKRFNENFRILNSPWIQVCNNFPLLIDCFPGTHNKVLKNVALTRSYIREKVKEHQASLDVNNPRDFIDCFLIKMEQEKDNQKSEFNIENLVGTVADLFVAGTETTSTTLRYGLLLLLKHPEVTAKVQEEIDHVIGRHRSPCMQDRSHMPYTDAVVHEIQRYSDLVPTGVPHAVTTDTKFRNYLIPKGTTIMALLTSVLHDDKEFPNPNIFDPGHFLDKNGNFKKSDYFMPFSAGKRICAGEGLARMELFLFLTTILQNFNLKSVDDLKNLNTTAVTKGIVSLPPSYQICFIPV

CYP2C9 = CYP2C9 (Homo sapiens, UniProt P11712); assay: Inhibition of CYP2C9 (unknown origin) at 3 uM; assay type: ADME
Chain of CYP2C9 (P11712 whole entry): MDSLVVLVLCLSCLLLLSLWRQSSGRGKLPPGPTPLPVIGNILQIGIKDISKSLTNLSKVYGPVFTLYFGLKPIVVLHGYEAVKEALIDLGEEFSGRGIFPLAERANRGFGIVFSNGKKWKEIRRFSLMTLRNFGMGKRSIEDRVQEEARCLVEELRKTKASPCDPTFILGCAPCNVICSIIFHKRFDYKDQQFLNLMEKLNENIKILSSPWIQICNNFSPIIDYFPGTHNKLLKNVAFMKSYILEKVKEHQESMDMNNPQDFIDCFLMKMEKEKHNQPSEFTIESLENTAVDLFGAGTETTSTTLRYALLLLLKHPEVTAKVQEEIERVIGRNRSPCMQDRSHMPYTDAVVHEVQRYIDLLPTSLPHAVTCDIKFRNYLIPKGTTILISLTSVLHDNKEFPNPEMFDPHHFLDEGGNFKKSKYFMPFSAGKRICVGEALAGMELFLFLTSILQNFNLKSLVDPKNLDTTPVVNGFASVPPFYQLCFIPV

[2] = Lipophilicity, logD of the compound at pH 7.4; assay type: physicochemical; details: buffer
Method in brief: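 Shake-flask octanol:water partition at pH 7.4, with MS analysis of samples.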

Hepatocyte = assay: Drug metabolism in human hepatocytes assessed as compound oxidation; assay type: ADME, cell-based
[3] = Apparent permeability in RRCK cells; assay type: ADME, cell-based, Canis lupus familiaris, MDCKII-LE; details: dog, MDCK
[4] = biological target: T2, Diacylglycerol O-acyltransferase 2 (Homo sapiens, UniProt Q96PD7); assay: Inhibition of DGAT2 (unknown origin) using [1-14C]decanoyl-CoA and didecanoyl-sn-glycerol substrates incubated for 40 mins
T2 sequence (Q96PD7 whole entry): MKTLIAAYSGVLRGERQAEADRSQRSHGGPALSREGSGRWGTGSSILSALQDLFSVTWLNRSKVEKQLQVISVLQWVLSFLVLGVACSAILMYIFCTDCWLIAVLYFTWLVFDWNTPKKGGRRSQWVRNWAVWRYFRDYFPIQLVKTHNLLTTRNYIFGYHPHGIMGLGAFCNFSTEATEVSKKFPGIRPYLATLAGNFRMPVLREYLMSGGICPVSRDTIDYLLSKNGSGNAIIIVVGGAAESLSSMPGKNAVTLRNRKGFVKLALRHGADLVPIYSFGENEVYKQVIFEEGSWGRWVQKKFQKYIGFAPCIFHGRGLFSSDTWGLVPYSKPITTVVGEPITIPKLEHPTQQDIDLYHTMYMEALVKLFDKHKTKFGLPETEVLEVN
Method in brief: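 DGAT2 membrane fraction (0.01 mg/mL) in 100 mM Hepes-NaOH pH 7.4, 20 mM MgCl2, 200 nM MAFP. Compound first held 20 min with 0.04% fatty-acid-free BSA, then preincubated 120 min at RT with enzyme. Started with 30 µM [1-14C]decanoyl-CoA and 125 µM 1,2-didecanoyl-sn-glycerol; ran 40 min at RT, acid-stopped. Labelled TAG read by scintillation after phase partitioning.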

[5] = biological target: T3, Diacylglycerol O-acyltransferase 1 (Homo sapiens, UniProt O75907); assay: Inhibition of DGAT1 (unknown origin) assessed as effect on incorporation of [1-14C]decanoyl moiety into TG using [1-14C]decanoyl-CoA and 1,2-didecanoyl-sn-glycerol as substrates
T3 sequence (O75907 whole entry): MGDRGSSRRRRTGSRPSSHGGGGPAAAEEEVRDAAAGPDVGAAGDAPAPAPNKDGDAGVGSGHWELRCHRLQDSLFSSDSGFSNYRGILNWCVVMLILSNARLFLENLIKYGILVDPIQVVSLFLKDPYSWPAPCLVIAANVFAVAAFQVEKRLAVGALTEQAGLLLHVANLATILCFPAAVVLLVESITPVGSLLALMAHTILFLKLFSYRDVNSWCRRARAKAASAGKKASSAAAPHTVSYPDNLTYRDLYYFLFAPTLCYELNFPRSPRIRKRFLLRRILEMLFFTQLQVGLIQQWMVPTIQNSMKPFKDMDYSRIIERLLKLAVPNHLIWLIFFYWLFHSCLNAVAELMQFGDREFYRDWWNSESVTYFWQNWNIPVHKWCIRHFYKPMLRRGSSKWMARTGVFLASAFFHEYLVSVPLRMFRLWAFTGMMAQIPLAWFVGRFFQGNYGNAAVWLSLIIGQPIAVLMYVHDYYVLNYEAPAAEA

Chain of Cytochrome P450 2C9 (P11712 whole entry): as the sequence (P11712 whole entry) above

Row | Drug metabolism (Cytochrome P450 2C9) | microsomal CLint [1] [µL/min/mg] | inhibition at 3 µM (CYP2C8) [%] | inhibition at 3 µM (CYP2C9) [%] | logD [2] | Drug metabolism (Hepatocyte) | Papp [3] [nm/s] | IC50 [4] [µM] | IC50 [5] [µM] | Stability (Hepatocyte) | Structure (SMILES)
1 |  | < 8 |  |  | 1.5 |  | 70 |  |  |  | COc1cccc(CC(=O)N2Cc3ccc(S(=O)(=O)Nc4cnn(C5CC(F)(F)C5)n4)cc3C2)c1
2 |  | > 320 | 29 | 35 | 3.6 |  | 80 | > 40 | 31 |  | COc1cccc(CC(=O)N2Cc3ccc(S(=O)(=O)NCCc4cccc(F)c4)cc3C2)c1

Continued, compound first:

Row | Structure (SMILES) | Drug metabolism (Cytochrome P450 2C9) | microsomal CLint [1] [µL/min/mg] | inhibition at 3 µM (CYP2C8) [%] | inhibition at 3 µM (CYP2C9) [%] | logD [2] | Drug metabolism (Hepatocyte) | Papp [3] [nm/s] | IC50 [4] [µM] | IC50 [5] [µM] | Stability (Hepatocyte)
3 | COc1cccc(CC(=O)N2Cc3ccc(S(=O)(=O)Nc4cnn(-c5ccccc5)n4)cc3C2)c1 | metabolite_detected | 273 | 48 | 88 | 2.3 | metabolite_detected | 150 |  |  | 
4 | COc1cccc(CC(=O)N2Cc3ccc(S(=O)(=O)Nc4cnn(C(C)C)n4)cc3C2)c1 |  | < 8 |  |  | 1.4 |  | 250 |  |  | 
5 | COc1cccc(CC(=O)N2Cc3ccc(S(=O)(=O)Nc4cnn(C5CCOCC5)n4)cc3C2)c1 |  | < 8 |  |  | 0.9 |  | 50 |  |  | Stable
